bCat nuc transl = alters nuclear translocation of beta-catenin in HeLa cells. AID 1665. immunofluorescence imaging. nuclear translocation activity, % at 5 µM. 0.3% of 190,000 active;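 active = nuclear translocation activity above 50% at 5 µM, with a well cell count of 50 or more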;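 also: per-cell ratio of nuclear to cytoplasmic median beta-catenin stain intensity; plate controls were DMSO negative control for no effect and GSK-3 inhibitor IX positive control for full effect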
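Assay system: human HeLa cells, native beta-catenin; doses: 5 µM primary, 0.02–20 µM confirmation; incubation: compound treatment 24 h, 37°C, 5% CO2; technique: fluorescence imaging of beta-catenin antibody stain plus DAPI; measure: % activation, nuclear-to-cytoplasmic median beta-catenin signal ratio per cell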
NOD2-RIPK2 inh = inhibitors of human NOD2-RIPK2 interaction; O43353; CHO BLA complementation NOD2-RIPK2, CCF4 ratio; inhibition, % at 4.98 µM; 0.38% of 360,000 active; in the data active = inhibition above about 21%;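 also: 0% = vehicle only and 100% = reference blocker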
Target sequence (O43353 whole entry, looked up): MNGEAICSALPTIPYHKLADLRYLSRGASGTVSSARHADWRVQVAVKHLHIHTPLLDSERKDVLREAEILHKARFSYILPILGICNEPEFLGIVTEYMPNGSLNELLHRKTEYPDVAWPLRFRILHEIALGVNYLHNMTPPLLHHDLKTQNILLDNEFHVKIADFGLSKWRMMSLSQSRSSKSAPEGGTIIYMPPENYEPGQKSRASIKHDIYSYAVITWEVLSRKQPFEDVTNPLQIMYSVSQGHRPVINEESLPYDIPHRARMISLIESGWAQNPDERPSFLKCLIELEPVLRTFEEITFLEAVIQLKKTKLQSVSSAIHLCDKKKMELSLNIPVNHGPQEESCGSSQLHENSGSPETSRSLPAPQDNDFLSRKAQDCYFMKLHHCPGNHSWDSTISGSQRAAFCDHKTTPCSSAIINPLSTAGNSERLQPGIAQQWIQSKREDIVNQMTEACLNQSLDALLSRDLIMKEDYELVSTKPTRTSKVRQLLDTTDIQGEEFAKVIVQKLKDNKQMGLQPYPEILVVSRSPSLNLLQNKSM
Hsp70 act = Hsp70 transcriptional activation, primary screen. activation, % at 10 µM. HeLa Hsp70 promoter luciferase reporter, luminescence; scaled: vehicle 0, proteasome-inhibitor control 100%. 0.04% of 200,000 active;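 active = activation above the mean across all tested compounds plus 3 SD, cutoff set per campaign, cut at about 5.5% in these data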;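 also: 100% = MG132 at 30 µM as the positive control and 0% = DMSO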
MT stabilizer = microtubule stabilization, imaging screen; HeLa tubulin immunostaining HCS, 24 h; share of cells brighter than vehicle mean+2SD; % tubulin-high responders, % at 10 µM; 0.83% of 200,000 active;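 active = plate Z-score above 3 for both tubulin-high and condensed-nucleus cell shares, with cell loss under 80%, at 10 µM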;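 also: anti alpha tubulin signal scored within the nucleus-defined area of each cell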
TLR9-MyD88 inh = TLR9-MyD88 interaction inhibition; Q9NR96+Q99836; CHO BLA complementation TLR9-MyD88, CCF4 FRET ratio; inhibition, % at 4.98 µM; 0.21% of 340,000 active; AID 504734;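 active = inhibition above the mean over all tested compounds plus 3 SD, cut at about 21% in these data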;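 also: 0% = DMSO only wells and 100% = clavulanate BLA inhibitor control wells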
TLR4 MyD88 comp = TLR4-MyD88 interaction inhibition in cells. HeLa CL3-4 TLR4/MyD88 BLA complementation, FRET ratio. O00206+Q99836. inhibition, % at 8.4 µM. 0.18% of 200,000 active. AID 861; in the data active = inhibition above about 25%;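 also: 0% = vehicle and 100% = reference inhibitor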
Active calls of the source: *; nt = no result given. Most compounds without a hit are left out; they make up all but 1% or so of the library.

SMILES	bCat nuc transl	NOD2-RIPK2 inh	Hsp70 act	MT stabilizer	TLR9-MyD88 inh	TLR4 MyD88 comp
O=C(COc1ccc([N+](=O)[O-])cc1)Nc1ccc2c(c1)OCO2	0.1	-8.8	-0.1	12.0*	-8.8	2.4
Cc1ccc(S(=O)(=O)N(CC(=O)N=Nc2c(O)[nH]c3ccccc23)c2ccc(C)c(C)c2)cc1	17.9	-9.5	-0.4	19.7*	4.1	11.1
CCOC(=O)Nc1c(C(=O)OC)[nH]c2cc(OC)ccc12	4.5	3.7	-0.1	36.2*	-1.0	6.6
COc1ccc(N(CC(=O)Nc2cc(Cl)ccc2OC)S(=O)(=O)c2c(C)noc2C)cc1	-0.4	1.9	0.0	15.7*	-3.5	13.6
O=C(Nc1nc2ccc(C(=O)N3CCCCC3)cc2s1)C1CCCCC1	0.6	5.3	-0.3	15.7*	-0.6	10.3
Cc1noc(C)c1COc1cccc(C(=O)Oc2ccc3c(c2)OCO3)c1	-0.7	-4.0	-0.5	2.1	4.5	-5.3
O=C(Nc1c(Cl)cccc1Cl)C1CCN(C(=O)c2cccs2)CC1	nt	-15.7	nt	nt	-10.1	nt
Cc1ccc(CCC(=O)Nc2ncc(Cc3cccc(Cl)c3Cl)s2)o1	99.8*	-1.0	-0.3	6.8	-3.3	1.1
Cc1cccc(Cc2c(C)nc3nc(SCC(=O)NCc4ccco4)nn3c2C)c1	1.2	4.4	-0.3	20.5*	-4.1	2.6
Cc1ccc(S(=O)(=O)N(C)C)cc1NC(=O)COC(=O)CNC(=O)c1cccs1	nt	2.0	nt	nt	5.3	nt
COc1ccc(C(=O)c2c(-c3cccc(C)c3)oc3ccc(N4CCOCC4)cc23)cn1	nt	0.6	nt	nt	6.9	nt
Cc1noc(C)c1CSc1nc2[nH]ncc2c(=O)n1-c1ccccc1	2.8	4.5	0.8	24.5*	7.5	3.7
CCN(CC)CC(C)(C)C(=O)/C=C/c1ccc(/C=C/C(=O)C(C)(C)CN(CC)CC)cc1	nt	83.8*	nt	nt	20.7	nt
COC(=O)C1=C(C)NC2=C(C(=O)CCC2)C1c1ccsc1 (stereo unspecified)	-3.1	nt	0.0	1.7	nt	-2.6
Cc1nn(-c2ccccc2)c(Cl)c1/C=C1/C(=N)N2N=C(C(C)C)SC2=NC1=O	-2.7	3.1	-0.5	9.9*	-1.6	-2.1
N#C/C(C(=O)NCCc1ccccc1)=C1/N=C(NC(=O)c2cccs2)c2ccccc21	48.7	-1.4	-0.2	11.7*	2.1	-15.2
Cc1ccc(C(=O)OCC(=O)NNC(=O)c2ccc([N+](=O)[O-])cc2)o1	nt	-3.0	nt	nt	-4.4	nt
O=C(CCCOc1ccccc1)NC(=S)Nc1ccccc1	0.5	-3.1	-0.2	6.7	-1.8	-4.3
Cc1ccc(Nc2nc(-c3c(C)nc4ccccn34)cs2)cc1	111.8*	17.5	0.6	16.9*	0.0	-3.9
CCOC(=O)N1CCc2c(sc3c2C(=O)NC(c2ccccc2)N3)C1 (stereo unspecified)	133.5*	-20.0	0.1	21.6*	5.7	-8.1
COc1ccc(NC(=O)c2cnn(-c3ccccc3)c2C)cc1	nt	-1.4	nt	nt	-0.3	nt
O=C(CSc1ccccn1)Nc1ccc(NC(=O)CSc2ccccn2)cc1	2.2	0.7	0.3	2.1	3.1	-3.1
CCOC(=O)c1c(C)nc2sc(C(=O)Nc3ccc(OC)cc3)c(N)c2c1-c1ccc(OC)cc1	-5.7	0.6	-0.2	23.8*	4.2	-11.5
Clc1ccc2nc3c4ccccc4cnn3c2c1	-0.3	6.6	-0.1	17.1*	-3.3	-3.9
COc1cccc(-c2nn(C)c3sc(C(=O)N4CCN(c5ccccn5)CC4)cc23)c1	-0.5	3.0	-0.2	13.5*	-15.6	9.8
SMILES	bCat nuc transl	NOD2-RIPK2 inh	Hsp70 act	MT stabilizer	TLR9-MyD88 inh	TLR4 MyD88 comp
COc1ccc(-c2nnc(SCC(=O)Nc3sc4c(c3C#N)CCCC4)n2-c2ccccc2)cc1	1.1	-1.3	-0.1	20.1*	3.4	-3.7
NC(=O)c1c(NC(=O)CSc2nnc(-c3ccco3)n2-c2ccccc2)sc2c1CCC2	-0.3	-5.8	-0.2	23.4*	3.4	12.0
COc1ccc(Nc2nc3ccc(C)cc3cc2C#N)c(OC)c1	-1.9	-4.7	-0.2	6.6	-6.8	-2.7
O=C(/C=C/c1ccco1)NC(=S)Nc1ccccc1	nt	3.5	nt	nt	4.6	nt
CCC(=O)Nc1sc2c(c1C#N)CCC2	-1.7	-4.9	0.7	1.3	2.2	9.0
O=C(/C=C/c1ccco1)Nc1ccc(N2CCCC2)cc1	6.8	-1.2	0.3	24.6*	1.5	-3.2
N#Cc1c(NC(=O)c2cccnc2)sc2c1CCC2	nt	-13.2	-0.1	1.1	0.6	-7.5
CC(Sc1nnc(-c2ccncc2)n1C)C(=O)Nc1nccs1 (stereo unspecified)	nt	2.6	nt	nt	-5.7	nt
COC(=O)C1=COC(OC2OC(CO)C(O)C(O)C2O)C2C(C)CC(=O)C12 (stereo unspecified)	nt	-20.8	nt	nt	nt	nt
O=C(N/N=C/c1ccc(Cl)cc1)c1sccc1OCc1ccc(F)cc1	-0.2	4.0	0.7	18.9*	7.5	-2.5
Cc1c(C(=O)O)[nH]c2c1C(=O)CC(c1ccc(C(C)(C)C)cc1)C2 (stereo unspecified)	nt	1.0	nt	nt	0.2	nt
COc1ccccc1C(=O)N1CCN(c2cccc(C(F)(F)F)c2)CC1	87.8*	7.5	-0.1	35.0*	-2.4	-16.3
O=c1ccn([C@@H]2O[C@H](CNCc3ccccc3OCc3ccc(Cl)cc3Cl)[C@@H](O)[C@H]2O)c(=O)[nH]1	nt	6.7	nt	nt	nt	nt
Cc1ccc(NC(=O)Cn2nnc(-c3ccccc3NC(=O)c3cccs3)n2)cc1	58.1*	-7.5	0.2	21.0*	-3.1	7.7
CCCC(=O)Nc1nc2ccc(NC(=O)c3ccccc3F)cc2s1	6.4	4.6	-0.1	34.1*	9.1	1.9
COc1ccc(C(=O)Nc2cccc(OC(=O)c3ccco3)c2)cc1	nt	9.8	nt	nt	3.9	nt
Cc1noc(C)c1CSc1nc2ccccc2c(=O)n1-c1ccccc1	28.8	1.2	0.6	42.4*	-5.2	-10.7
O=C(Cc1cccc(F)c1)N1CCOCC1	nt	2.4	nt	nt	-10.0	nt
CC(=O)N1N=C(c2cccc([N+](=O)[O-])c2)OC1c1cccc(Br)c1 (stereo unspecified)	65.6*	3.1	-0.3	24.1*	-2.4	-0.7
Cc1cccc(NC(=S)NC(=O)/C=C/c2ccco2)c1	52.2*	2.2	-0.1	22.1*	16.4	-1.3
COc1cc(/C=N/NC(=O)Nc2cccc3nsnc23)cc(OC)c1OC	-0.8	-7.1	-0.4	1.7	-2.1	-12.1
c1ccc(C2c3c(ccc4ccccc34)Oc3ncn4nc(-c5ccco5)nc4c32)cc1 (stereo unspecified)	-0.9	-0.2	-0.3	11.9*	-2.5	8.0
CCc1ccccc1NC(=S)/N=C(\N)Nc1nc(C)c2cc(C)ccc2n1	10.5	-31.4	-0.3	22.6*	5.2	-5.2
COc1ccc(Br)cc1CN1CCC(N2CCCC2)CC1	nt	-6.8	nt	nt	-0.3	nt
CCOC(=O)C1(C)CCCN1C(=O)c1ccc2ccccc2c1 (stereo unspecified)	nt	-8.9	nt	nt	nt	nt
COc1ccc(C(=O)Nc2cccc(OC(=O)c3ccc(C)c(C)c3)c2)cc1	-0.3	-0.1	-0.3	21.6*	-17.2	5.7
Cc1nn(Cc2ccc(Cl)cc2)c(C)c1NC(=O)c1cc(-c2ccco2)on1	-2.2	-0.3	-0.4	4.0	10.2	-9.8

Compound activity as filed in PubChem BioAssay.
